Results of several laboratories.
Protocols differ between the studies behind these lines.
Target: Serine/threonine-protein kinase WNK1 (WNK1, Homo sapiens, UniProt Q9H4A3)

Structure (SMILES) | assay | conditions | measurement | value
Cn1cncc1C1=CN(c2ncnc3[nH]cnc23)CCS1 | enzyme activity, inhibitor, radiometric | 50 nM | inhibition | 14.1%
CCCCN(CCCC)C(=O)CN1C[C@@H](c2cc(OC)c3c(c2)OCO3)[C@H](C(=O)O)[C@H]1CC(C)(C)CCC | cell-free assay, competition with immobilised ligand | 1 µM | remaining binding | 96.8%
Nc1ncnc2occ(-c3ccc(NC(=O)Nc4cc(C(F)(F)F)ccc4F)cc3)c12 | cell-free assay, inhibitor | 20 µM | remaining signal | 87%
N#Cc1ccc(Nc2ccc3[nH]c(=O)[nH]c3c2)c(Cl)c1 | cell-free assay, competition with immobilised ligand | 1 µM | remaining binding | 100%
C[C@@H]1CCN(c2nccc(-c3cnn4ncccc34)n2)C1 | binding | 1 µM | remaining binding | 92%
CC(C)(O)[C@H]1CC[C@H](Nc2ccc3ncc(-c4cccc(C(F)(F)F)c4)n3n2)CC1 | enzyme activity, inhibitor | 1 µM | remaining activity | 92.6%
CC(C)(C)c1nc(-c2cccc(NS(=O)(=O)c3c(F)cccc3F)c2F)c(-c2ccnc(N)n2)s1 | enzyme activity, inhibitor, radiometric | 1 µM | remaining activity | 98%
FC(F)(F)Oc1cccc(-c2cnc3ccc(-c4ccncc4)nn23)c1 | enzyme activity, inhibitor, radiometric | 1 µM | activity vs control | 105%
Cc1ccc(C(=O)NCc2ccsc2)cc1C#Cc1cn(C(C)C)c2ncnc(N)c12 | enzyme activity, inhibitor | 1 µM | activity vs control | 92%
COc1ccc2cc(OCC3(C(=O)O)CN(C(=O)c4ccc(F)cc4)C3)ccc2c1 | cell-free assay, competition with immobilised ligand | 1 µM | remaining binding | 84%
COc1cc(Nc2cnc(C#N)c(O[C@H](C)CN(C)C)n2)ncc1-c1cnn(C)c1 | enzyme activity, inhibitor, radiometric | 10 µM | remaining activity | 75%
Cn1cc(Cl)c2c(Oc3c(F)cc(Nc4cc(Cl)nc(N)n4)cc3F)ccnc21 | cell-free assay, competition with immobilised ligand | 0.1 µM | remaining binding | 98%
Cc1sc(C(=O)NC2COC2)cc1-n1cc(NC(=O)Nc2c(F)cccc2Cl)cn1 | enzyme activity, inhibitor | 10 µM | remaining activity | 88.9%
C[C@@H]1CN(c2cc(-c3nn(C)c4ccc(OC5(C)CC5)cc34)ncn2)C[C@H](C)O1 | cell-free assay, competition with immobilised ligand | 1 µM | remaining binding | 82%
O=C(CSc1nc2nccnc2c(=O)n1CCc1ccccc1)Nc1nccs1 | enzyme activity, inhibitor | 10 µM | inhibition | 1%
